According to ChEMBL document CHEMBL4342526, “Exploration of the Structural Space in 4(3H)-Quinazolinone Antibacterials” (J Med Chem, 2020):
≈ marks a conversion by molar mass, not a printed value.

Columns and labels:
Staphylococcus aureus [1] = assay: Antibacterial activity against Staphylococcus aureus ATCC 29213 measured after 16 to 20 hrs by microdilution method; format: functional
Outline: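 CLSI broth microdilution: two-fold serial dilutions in triplicate in cation-adjusted Mueller–Hinton broth with 2% NaCl, inoculum 5 × 10^5 CFU/mL, incubated at 37 °C for 16–20 h. MIC is the lowest concentration preventing visible growth.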

Staphylococcus aureus [2] = assay: Antibacterial activity against Staphylococcus aureus ATCC 29213 measured after 16 to 20 hrs in presence of bovine serum albumin by microdilution method; format: functional
Outline: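 S. aureus ATCC29213 MIC was run by CLSI microdilution in cation-adjusted Mueller–Hinton broth plus 2% NaCl, with and without 0.5% bovine serum albumin. Compounds were two-fold serially diluted in triplicate, inoculum was 5 × 10^5 CFU/mL, and plates were incubated at 37 °C for 16–20 h. The endpoint was the lowest concentration with no visible growth.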

Staphylococcus aureus [3] = assay: Antibacterial activity against clindamycin/erythromycin/spectinomycin-resistant mec-positive Staphylococcus aureus NRS70 measured after 16 to 20 hrs by microdilution method; format: functional
Outline: (§1)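 CLSI broth microdilution; two-fold serial compound dilutions in triplicate in cation-adjusted Mueller–Hinton broth with 2% NaCl, inoculum 5 × 10^5 CFU/mL; 37 °C for 16–20 h; MIC = lowest concentration with no visible growth.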

Staphylococcus aureus [4] = assay: Antibacterial activity against multi-drug resistant mecA-positive Staphylococcus aureus NRS119 measured after 16 to 20 hrs by microdilution method; format: functional; outline: as §1
Staphylococcus aureus [5] = assay: Antibacterial activity against multi-drug resistant mec-positive Staphylococcus aureus USA300 measured after 16 to 20 hrs by microdilution method; format: functional; outline: as §1
HeLa = assay: Cytotoxicity against human HeLa cells assessed as reduction in cell viability measured after 16 hrs by XTT assay; format: cell-based
Outline: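 HeLa cells (ATCC CCL-2), run in triplicate. Viability was read by XTT, and IC50 was obtained by nonlinear regression.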

[6] = Selectivity index, ratio of IC50 for human HeLa cells to MIC for clindamycin/erythromycin/spectinomycin-resistant mec-positive Staphylococcus aureus NRS70; format: toxicity
Outline: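 HeLa cytotoxicity by XTT assay in triplicate, IC50 by nonlinear regression; ratio IC50 over broth microdilution MIC against NRS70.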

[7] = Protein binding in human plasma at 10 uM measured after 6 hrs UV-UPLC based rapid equilibrium dialysis method; format: ADME, cell-free
Outline: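 Rapid equilibrium dialysis: human plasma was cleared by centrifugation and spiked from a 1 mM DMSO stock to a final 10 μM, against 0.1 M PBS pH 7.4. Dialysis ran 6 h at 37 °C with orbital shaking. Buffer (free) and plasma (total) aliquots were mixed with internal standard in acetonitrile and measured by UPLC-UV at 285 nm. B% = (Cp−Cf)/Cp×100.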

Staphylococcus aureus [8] = assay: Antibacterial activity against multi-drug resistant mecA-positive Staphylococcus aureus ATCC 27660 measured after 16 to 20 hrs by microdilution method; format: functional; outline: as §1

Structure (SMILES)	MIC (Staphylococcus aureus [1])	other results
O=C(O)c1cccc(-n2c(/C=C/c3cccnc3)nc3ccccc3c2=O)c1	> 128 µg/mL	
N#Cc1ccc(/C=C/c2nc3ccccc3c(=O)n2-c2ccc3nc[nH]c3c2)cc1	> 128 µg/mL	
N#Cc1ccc(/C=C/c2nc3ccccc3c(=O)n2-c2cc(C(=O)O)ccc2C(F)(F)F)cc1	> 128 µg/mL	
N#Cc1ccc(/C=C/c2nc3ccccc3c(=O)n2-c2cccc(C(=O)O)n2)cc1	> 128 µg/mL	
N#Cc1ccc(CNc2nc3ccccc3c(=O)n2-c2cccc(N)c2)cc1	8 µg/mL (≈ 21.8 µM)	
N#Cc1ccc(/C=C/c2nc3ccccc3c(=O)n2-c2ccc(N)cc2)cc1	> 128 µg/mL	
O=C(O)c1cccc(-n2c(/C=C/c3ccnc(F)c3)nc3ccccc3c2=O)c1	> 128 µg/mL	
N#Cc1ccc(CNc2nc3ccccc3c(=O)n2-c2cccc([N+](=O)[O-])c2)cc1	> 128 µg/mL	
O=c1c2ccccc2nc(NCc2ccc(F)cc2)n1-c1cccc([N+](=O)[O-])c1	> 128 µg/mL	
N#Cc1ccc(/C=C/c2nc3ccccc3c(=O)n2-c2cccc(C(=O)O)c2F)cc1	8 µg/mL (≈ 19.4 µM)	
N#Cc1ccc(/C=C/c2nc3ccccc3c(=O)n2-c2cccc(NC(=O)CN3CCOCC3)c2)cc1	32 µg/mL (≈ 65.1 µM)	
N#Cc1ccc(/C=C/c2nc3ccccc3c(=O)n2-c2ccc(F)c(C(=O)O)c2)cc1	16 µg/mL (≈ 38.9 µM)	
O=C(O)c1cccc(-n2c(SCc3ccccc3)nc3ccccc3c2=O)c1	0.25 µg/mL (≈ 0.644 µM)	MIC (Staphylococcus aureus [2]): 4 µg/mL; MIC (Staphylococcus aureus [3]): 0.5 µg/mL (≈ 1.29 µM); MIC (Staphylococcus aureus [4]): 1 µg/mL (≈ 2.57 µM); MIC (Staphylococcus aureus [5]): 1 µg/mL (≈ 2.57 µM); IC50 (HeLa): > 64 µg/mL; selectivity ratio [6]: > 128; PPB [7]: > 99.9%
N#Cc1ccc(CNc2nc3ccccc3c(=O)n2-c2cccc(C(=O)O)c2)cc1	> 128 µg/mL	
N#Cc1ccc(/C=C/c2nc3ccccc3c(=O)n2-c2cccc(NC(=O)NCCc3cnc[nH]3)c2)cc1	16 µg/mL (≈ 31.9 µM)	
N#Cc1ccc(/C=C/c2nc3ccccc3c(=O)n2-c2cccnc2)cc1	> 128 µg/mL	
N#Cc1ccc(/C=C/c2nc3ccccc3c(=O)n2-c2ccccc2[N+](=O)[O-])cc1	> 128 µg/mL	

Structure (SMILES)	MIC (Staphylococcus aureus [1])	other results
O=C(O)c1cccc(-n2c(/C=C/c3cc[n+]([O-])cc3)nc3ccccc3c2=O)c1	> 128 µg/mL	
O=C(O)c1cccc(-n2c(/C=C/C3CC3)nc3ccccc3c2=O)c1	> 128 µg/mL	
N#Cc1ccc(/C=C/c2nc3ccccc3c(=O)n2-c2cccc(C(=O)O)c2)cn1	64 µg/mL (≈ 162 µM)	
N#Cc1ccc(/C=C/c2nc3ccccc3c(=O)n2-c2cccc(CNC(=O)C(F)(F)F)c2)cc1	0.5 µg/mL (≈ 1.05 µM)	MIC (Staphylococcus aureus [2]): 8 µg/mL; MIC (Staphylococcus aureus [3]): 64 µg/mL (≈ 135 µM); MIC (Staphylococcus aureus [8]): 64 µg/mL (≈ 135 µM); MIC (Staphylococcus aureus [5]): 4 µg/mL (≈ 8.43 µM); IC50 (HeLa): 150 µg/mL (≈ 316 µM); selectivity ratio [6]: 2; PPB [7]: > 99.9%
COc1ccc(C(=O)O)cc1-n1c(/C=C/c2ccc(C#N)cc2)nc2ccccc2c1=O	> 128 µg/mL	
Nc1cccc(-n2c(NCc3ccc(F)cc3)nc3ccccc3c2=O)c1	64 µg/mL (≈ 178 µM)	
CNCCC(=O)Nc1cccc(-n2c(/C=C/c3ccc(C#N)cc3)nc3ccccc3c2=O)c1	> 128 µg/mL	
N#Cc1ccc(/C=C/c2nc3ccccc3c(=O)n2-c2ccc([N+](=O)[O-])cc2)cc1	> 128 µg/mL	
C#Cc1ccc(/C=C/c2nc3ccccc3c(=O)n2-c2cccc(C(=O)O)c2)cc1	0.03 µg/mL (≈ 0.0764 µM)	MIC (Staphylococcus aureus [2]): 0.25 µg/mL; MIC (Staphylococcus aureus [4]): 0.125 µg/mL (≈ 0.319 µM); MIC (Staphylococcus aureus [8]): 0.125 µg/mL (≈ 0.319 µM); MIC (Staphylococcus aureus [5]): 0.03 µg/mL (≈ 0.0764 µM); IC50 (HeLa): > 128 µg/mL; selectivity ratio [6]: > 256
O=C(O)c1cccc(-n2c(/C=C/c3ccsc3)nc3ccccc3c2=O)c1	32 µg/mL (≈ 85.5 µM)	
O=C(O)c1cccc(-n2c(/C=C/c3ccncc3)nc3ccccc3c2=O)c1	64 µg/mL (≈ 173 µM)	
O=C(O)c1cccc(-n2c(/C=C/c3cncs3)nc3ccccc3c2=O)c1	> 128 µg/mL	
O=C(O)c1cccc(-n2c(/C=C/c3cccs3)nc3ccccc3c2=O)c1	8 µg/mL (≈ 21.4 µM)	
COC(=O)c1cccc(-n2c(NCc3ccc(F)cc3)nc3ccccc3c2=O)c1	> 128 µg/mL	
N#Cc1ccc(/C=C/c2nc3ccccc3c(=O)n2-c2cc(O)cc(C(=O)O)c2)cc1	> 128 µg/mL	
COC(=O)c1cccc(-n2c(NCc3ccc(C#N)cc3)nc3ccccc3c2=O)c1	16 µg/mL (≈ 39 µM)	
N#Cc1ccc(/C=C/c2nc3ccccc3c(=O)n2-c2cc(F)cc(C(=O)O)c2)cc1	> 128 µg/mL	
